Data reported in ChEMBL document CHEMBL1144241, “Deuterium isotope effects for the oxidation of 1-methyl-3-phenyl-3-pyrrolinyl analogues by monoamine oxidase B” (Bioorg Med Chem, 2008).

Experiments:
Papio [1] = test: Activity of baboon liver mitochondrial MAOB per mg of mitochondria assessed as oxidation of 1-methyl-3-phenyl-3-pyrroline by HPLC/UV analysis; conditions: tested as the 2H-labelled form
How it was run: (§1)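 Enzyme source was baboon liver mitochondria (no MAO-A inactivation), at 0.15 mg protein/mL in 100 mM sodium phosphate, pH 7.4. Substrate oxalate salts were tested at eight concentrations, 12.5–2000 µM, for 10 min at 37 °C, then stopped with trichloroacetic acid and centrifuged. Pyrrolyl products were measured by HPLC-UV at 270 nm against calibration curves. Initial rates were fitted to Michaelis–Menten, in triplicate, mean ± SEM.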

Papio [2] = test: Ratio of Vmax to Km for baboon liver mitochondrial MAOB assessed as oxidation of 1-methyl-3-phenyl-3-pyrroline by HPLC/UV analysis; conditions: tested as the 2H-labelled form; how it was run: as §1
Papio [3] = test: Activity of baboon liver mitochondrial MAOB per mg of mitochondria by HPLC/UV analysis; how it was run: as §1
[4] = Metabolic stability in (R)-deprenyl pre-inactivated baboon liver mitochondrial fraction assessed as oxidation to 1-methyl-3-phenylpyrrole; assay type: ADME, Papio
Papio [5] = test: Activity of baboon liver mitochondrial MAOB by HPLC/UV analysis; how it was run: as §1
[6] = Metabolic stability in (R)-deprenyl pre-inactivated baboon liver mitochondrial fraction assessed as pyrrolyl oxidation product at 50 uM after 10 mins by HPLC analysis; assay type: ADME, Papio
Papio [7] = test: Deuterium isotope effect on Vmax/Km for baboon liver mitochondrial MAOB assessed as oxidation of 1-methyl-3-(4-fluorophenyl-3-pyrroline by HPLC/UV analysis; conditions: tested as the 2H-labelled form
Papio [8] = test: Activity of baboon liver mitochondrial MAOB per mg of mitochondria assessed as oxidation of 1-methyl-3-(4-fluorophenyl-3-pyrroline by HPLC/UV analysis; conditions: tested as the 2H-labelled form
How it was run: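 Baboon liver mitochondrial fraction as MAO-B source (no MAO-A activity; protein by Bradford), 0.15 mg protein/mL, in 100 mM sodium phosphate pH 7.4. Substrate as oxalate salt at eight concentrations, 12.5–2000 µM. Incubated 10 min at 37 °C; stopped with trichloroacetic acid. Pyrrolyl product quantified by HPLC-UV at 270 nm against calibration curve. Triplicates; Michaelis–Menten fit for Km and Vmax (nmol/min-mg mitochondria).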

D(Vmax/Km) isotope effect (Papio [7]) | D(Km) isotope effect (Papio [8]) | D(Vmax) isotope effect (Papio [8]) | SMILES | Km (Papio [1]) [µM] | Vmax (Papio [1]) [nmol/min] | Vmax/Km (Papio [2]) [nmol/min.µM] | Vmax (Papio [3]) [nmol/min] | Vmax (Papio [3]; tested as the 2H-labelled form) [nmol/min] | Activity [4] [%] | Km (Papio [5]) [µM] | Km (Papio [5]; tested as the 2H-labelled form) [µM] | Activity [6] [%]
 |  |  | CN1CC=C(c2ccccc2)C1 | 0.8 | 4.29 | 5.71 | 9.07 | 2.11 | 8.4 | 118 | 157 | 
 |  |  | [2H]C1=C(c2ccccc2)C([2H])([2H])N(C)C1([2H])[2H] |  |  |  |  |  |  |  |  | 2.6
3.37 | 1.19 | 3.98 | CN1CC=C(c2ccc(F)cc2)C1 |  |  |  | 15.7 | 3.96 |  | 87.2 | 73.8 | 
